Test results as given in ChEMBL document CHEMBL5038582, “Adamantyl Isothiocyanates as Mutant p53 Rescuing Agents and Their Structure-Activity Relationships” (J Med Chem, 2021).
Activity calls are given as the source filed them.

Experiments:
MDA-MB-468 [1] = experiment: Antiproliferative activity against human MDA-MB-468 cells expressing p53 R273H mutant assessed as inhibition of cell growth incubated for 24 to 72 hrs by WST-1 assay; assay type: functional, cell-based
Summary of the method: (§1)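 WST-1 proliferation assay. Compound diluted in DMSO and added to cells at 1% DMSO final. 4,000 cells/well in duplicate; DMSO-only wells as control, cell-free medium wells for background.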

MDA-MB-231 [2] = experiment: Antiproliferative activity against human MDA-MB-231 cells expressing p53 R280K mutant assessed as inhibition of cell growth incubated for 72 hrs by WST-1 assay; assay type: functional, cell-based; settings: MDA-MB-231, 72 h; summary of the method: as §1
MDA-MB-231 [3] = experiment: Inhibition of colony formation in human MDA-MB-231 expressing p53 R280K mutant assessed as decrease in number of colonies at 1.5 to 24 uM incubated for 24 hrs followed by incubation in fresh medium for 10 days by methylene blue staining based analysis; assay type: functional, cell-based; settings: dose 1.5-24 µM
Summary of the method: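 500 cells/well seeded 24 h before treatment. Cells exposed to compound or DMSO control for 24 h at 37 °C, then grown 10 days at 37 °C in RPMI with 10% FBS. Colonies fixed in methanol, stained with methylene blue and counted. Survival expressed as percent of DMSO control.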

MCF7 [4] = experiment: Induction of apoptosis in human MCF-7 cells expressing wild type p53 assessed increase in number of Annexin-V stained cells at 6 to 12 uM incubated for 24 hrs by AnnexinV-FITC and PI staining based flow cytometry; assay type: functional, cell-based; settings: dose 6-12 µM
Summary of the method: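 24 h treatment, DMSO control. Cells scraped, washed in PBS, then given fluorochrome-conjugated Annexin V for 15 min at RT in the dark, followed by PI (0.1 µg/ml) in binding buffer. Read by flow cytometry on LSRFortessa. Annexin V-positive cells expressed relative to the DMSO control.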

MCF7 [5] = experiment: Upregulation of p53 mRNA expression in human MCF7 cells at 6 uM measured after 4 hrs by qRT-PCR analysis; assay type: functional, cell-based
Summary of the method: (§2)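 Cells treated with DMSO or 6 µM test compound for 4 h. RNA extracted, cDNA synthesised, transcript measured by TaqMan qRT-PCR and normalised to GAPDH. Averages from triplicates of repeated experiments, with standard deviation.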

MDA-MB-468 [6] = experiment: Downregulation of p53 R273H mutant expression in human MDA-MB-468 cells at 6 to 12 uM measured after 24 hrs by immunoblot analysis; assay type: functional, cell-based; settings: dose 6-12 µM
Summary of the method: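 24 h exposure to 6 or 12 μM, DMSO control. Lysis in Tris pH 8.0/NaCl/glycerol/NP-40/EDTA buffer with protease inhibitors. 20 µg (MDA-MB-231, MDA-MB-468) or 50 µg (MCF-7) of lysate run on 4-12% SDS-PAGE. Blot probed with p53 DO-1, GAPDH used for reprobe/loading. Triplicate experiments.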

[7] = tested on: Cellular tumor antigen p53 (Homo sapiens), P04637 [R273H]; experiment: Reactivation of transactivation function to p53 R273H mutant in human MDA-MB-468 cells assessed as increase in NOXA mRNA expression at 6 uM incubated for 4 hrs by qRT-PCR analysis; assay type: cell-based; settings: filed as activator; summary of the method: as §2
[8] = tested on: Cellular tumor antigen p53 (Homo sapiens), P04637 [R273H]; experiment: Reactivation of transactivation function to p53 R273H mutant in human MDA-MB-468 cells assessed as increase in MDM2 mRNA expression at 6 uM incubated for 4 hrs by qRT-PCR analysis; assay type: cell-based; settings: filed as activator; summary of the method: as §2
MDA-MB-231 [9] = experiment: Antiproliferative activity against human MDA-MB-231 cells expressing p53 R280K mutant assessed as inhibition of cell growth incubated for 24 hrs by WST-1 assay; assay type: functional, cell-based; settings: MDA-MB-231, 24 h; summary of the method: as §1
[10] = tested on: Cellular tumor antigen p53 (Homo sapiens), P04637 [R280K]; experiment: Reactivation of transactivation function to p53 R280K mutant in human MDA-MB-231 cells assessed as increase in NOXA mRNA expression at 6 uM incubated for 4 hrs by qRT-PCR analysis; assay type: cell-based; settings: filed as activator; summary of the method: as §2
MCF7 [11] = experiment: Induction of apoptosis in human MCF7 cells expressing wild type p53 assessed as decrease in level of uncleaved PARP1 level at 6 to 12 uM measured after 24 hrs by western blotting analysis; assay type: functional, cell-based; settings: dose 6-12 µM
Summary of the method: (§3)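 Cells treated with DMSO or compound at 6 or 12 µM for 24 h, then lysed in Tris-Cl pH 8.0/NaCl/glycerol/NP-40/EDTA buffer with protease inhibitors. 100 µg lysate resolved on 4-12% SDS-PAGE and blotted to PVDF. Probed with anti-PARP or anti-caspase 3, then HRP secondary and ECL. GAPDH reprobe as control.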

MCF7 [12] = experiment: Antiproliferative activity against human MCF7 cells expressing WT p53 assessed as inhibition of cell growth at 10 to 50 uM incubated for 24 to 72 hrs by WST-1 assay; assay type: functional, cell-based; settings: dose 10-50 µM, time 24-72 hrs
Summary of the method: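 WST-1 proliferation assay. Compound diluted in DMSO so that 10 μl of stock in 1 ml of cells (40,000 cells/ml) gives the test concentration at 1% DMSO. Cells plated at 4,000/well in duplicate and incubated at 37 °C for 24 h or 72 h. Result given as % of the 1% DMSO control.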

[13] = molecular target: Cellular tumor antigen p53 (Homo sapiens) (UniProt P04637); experiment: Activation of p53 in human MCF7 cells assessed as increase in NOXA mRNA expression at 6 uM incubated for 4 hrs by qRT-PCR analysis; assay type: cell-based; settings: filed as activator; summary of the method: as §2
[14] = tested on: Cellular tumor antigen p53 (Homo sapiens), P04637 [R280K]; experiment: Reactivation of transactivation function to p53 R280K mutant in human MDA-MB-231 cells assessed as increase in p21 mRNA expression at 6 uM incubated for 4 hrs by qRT-PCR analysis; assay type: cell-based; settings: filed as activator; summary of the method: as §2
MDA-MB-468 [15] = experiment: Induction of apoptosis in human MDA-MB-468 cells expressing p53 R273H mutant assessed as decrease in level of uncleaved PARP1 level at 6 to 12 uM measured after 24 hrs by western blotting analysis; assay type: functional, cell-based; settings: dose 6-12 µM; summary of the method: as §3
[16] = molecular target: Cellular tumor antigen p53 (Homo sapiens) (UniProt P04637); experiment: Activation of p53 in human MCF7 cells assessed as increase in MDM2 mRNA expression at 6 uM incubated for 4 hrs by qRT-PCR analysis; assay type: cell-based; settings: filed as activator; summary of the method: as §2
MDA-MB-468 [17] = experiment: Effect on p53 R273H mutant mRNA expression in human MDA-MB-468 cells at 6 uM measured after 4 hrs by qRT-PCR analysis; assay type: functional, cell-based; summary of the method: as §2
MCF7 [18] = experiment: Induction of apoptosis in human MCF7 cells expressing wild type p53 assessed as increase in cleaved PARP1 level at 6 to 12 uM measured after 24 hrs by western blotting analysis; assay type: functional, cell-based; settings: dose 6-12 µM; summary of the method: as §3
MDA-MB-231 [19] = experiment: Downregulation of p53 R280K mutant expression in human MDA-MB-231 cells at 6 to 12 uM measured after 24 hrs by immunoblot analysis; settings: dose 6-12 µM
MCF7 [20] = experiment: Upregulation of p53 expression in human MCF7 cells at 6 to 12 uM measured after 24 hrs by immunoblot analysis; assay type: functional, cell-based; settings: dose 6-12 µM
Summary of the method: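 Cells treated with DMSO or compound at 6 or 12 µM for 24 h and lysed. 50 µg MCF-7 lysate resolved by SDS-PAGE and probed with p53 DO-1 antibody. Reprobed with anti-GAPDH as loading control. Run in triplicate.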

[21] = tested on: Cellular tumor antigen p53 (Homo sapiens), P04637 [R273H]; experiment: Reactivation of transactivation function to p53 R273H mutant in human MDA-MB-468 cells assessed as increase in p21 mRNA expression at 6 uM incubated for 4 hrs by qRT-PCR analysis; assay type: cell-based; settings: filed as activator; summary of the method: as §2

[Se]=C=NCCC12CC3CC(CC(C3)C1)C2
inactive: Activity (MCF7 [4]) | Activity (MCF7 [11]) | Activity (MDA-MB-468 [17]) | Activity (MCF7 [18])
6 µM: IC50 (MDA-MB-468 [1]) | IC50 (MDA-MB-231 [2]) | IC50 (MDA-MB-231 [9])
active: inhibition (MDA-MB-231 [3]) | Activity (MCF7 [5]) | inhibition (MDA-MB-468 [6]) | Activity [7] | Activity [8] | Activity [10] | Activity (MCF7 [12]) | Activity [13] | Activity [14] | Activity (MDA-MB-468 [15]) | Activity [16] | p53 R280K downregulation (active/not active) (MDA-MB-231 [19]) | Activity (MCF7 [20]) | Activity [21]

S=C=NCCCC12CC3CC(CC(C3)C1)C2
inactive: Activity (MCF7 [4]) | Activity (MCF7 [11]) | Activity (MDA-MB-468 [17]) | Activity (MCF7 [18]) | Activity (MCF7 [20])
active: inhibition (MDA-MB-231 [3]) | Activity (MCF7 [5]) | inhibition (MDA-MB-468 [6]) | Activity [7] | Activity [8] | Activity [10] | Activity (MCF7 [12]) | Activity [13] | Activity [14] | Activity (MDA-MB-468 [15]) | Activity [16] | p53 R280K downregulation (active/not active) (MDA-MB-231 [19]) | Activity [21]
12 µM: IC50 (MDA-MB-468 [1]) | IC50 (MDA-MB-231 [2]) | IC50 (MDA-MB-231 [9])
